Results: ChEMBL document CHEMBL1158423, “Antibacterial activity of berberine-NorA pump inhibitor hybrids with a methylene ether linking group” (2009)
The source made the active and inactive calls. No cut-off for these calls is given here.

How the values were obtained:
Nucleic Acid [1] = test: Binding affinity to F10 duplex DNA by electrospray ionization mass spectrometry; type: nucleic-acid assay
In short: (§1)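 Duplex D1, D2 or forked F10 was annealed from complementary strands in 0.1 M ammonium acetate. ESI-MS used a 100 V cone voltage; thirty acquisitions were combined, baseline-subtracted and smoothed.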

Staphylococcus aureus [2] = test: Antibacterial activity against wild type Staphylococcus aureus 8325-4 after 18 hrs by twofold serial dilution method relative to berberine; type: functional
In short: (§2)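 Broth microdilution with an inoculum of 10^5 cells/mL and serial 2-fold compound dilutions, run in triplicate. Plates were incubated 18 h at 37 °C and growth was read as absorbance at 600 nm. MIC was the lowest concentration giving complete growth inhibition.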

Nucleic Acid [3] = test: Binding affinity to D2 duplex DNA by electrospray ionization mass spectrometry; type: nucleic-acid assay; in short: as §1
Staphylococcus aureus [4] = test: Antibacterial activity against Staphylococcus aureus K2378 overexpressing NorA efflux pump after 18 hrs by twofold serial dilution method; type: functional; conditions: K2378, 18 h
In short: (§3)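 Broth microdilution with serial 2-fold dilutions of compound, cells inoculated at 10^5 per mL, in triplicate. MIC is the lowest concentration giving complete growth inhibition over 18 h at 37 °C. Growth is read as absorbance at 600 nm.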

Escherichia coli [5] = test: Antibacterial activity against Escherichia coli K-12 after 18 hrs by twofold serial dilution method; type: functional; conditions: K-12, 18 h
In short: (§4)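 Broth microdilution: cells at 10^5 mL−1 in broth, serial 2-fold dilutions of compound, triplicate determinations; 18 h at 37 °C; growth followed by absorbance at 600 nm. MIC taken as the lowest concentration giving complete growth inhibition.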

Nucleic Acid [6] = test: Binding affinity to quadruplex Q3 DNA by electrospray ionization mass spectrometry; type: nucleic-acid assay
Escherichia coli [7] = test: Antibacterial activity against Escherichia coli ECM116 mar1642 overexpressing […] pump after 18 hrs by twofold serial dilution method relative to berberine; type: functional; in short: as §2
Escherichia coli [8] = test: Antibacterial activity against Escherichia coli ECM1642 after 18 hrs by twofold serial dilution method; type: functional; conditions: ECM1642, 18 h; in short: as §4
Staphylococcus aureus [9] = test: Antibacterial activity against Staphylococcus aureus K1758 NorA efflux pump-deficient mutant after 18 hrs by twofold serial dilution method; type: functional; conditions: K1758, 18 h; in short: as §3
Nucleic Acid [10] = test: Binding affinity to D1 duplex DNA by electrospray ionization mass spectrometry; type: nucleic-acid assay; in short: as §1
Nucleic Acid [11] = test: Binding affinity to quadruplex Q1 DNA by electrospray ionization mass spectrometry; type: nucleic-acid assay
Escherichia coli [12] = test: Antibacterial activity against Escherichia coli BW-25116 TolC-deficient mutant after 18 hrs by twofold serial dilution method; type: functional; conditions: BW25116, 18 h; in short: as §3
Staphylococcus aureus [13] = test: Antibacterial activity against Staphylococcus aureus K2378 overexpressing NorA efflux pump after 18 hrs by twofold serial dilution method relative to berberine; type: functional
Staphylococcus aureus [14] = test: Antibacterial activity against wild type Staphylococcus aureus 8325-4 after 18 hrs by twofold serial dilution method; type: functional; conditions: 8325-4, 18 h; in short: as §4
Escherichia coli [15] = test: Antibacterial activity against Escherichia coli ECM116 mar1642 overexpressing […] pump after 18 hrs by twofold serial dilution method; type: functional; conditions: ECM116, 18 h; in short: as §3
Staphylococcus aureus [16] = test: Antibacterial activity against Staphylococcus aureus K1758 NorA efflux pump-deficient mutant after 18 hrs by twofold serial dilution method relative to berberine; type: functional
Escherichia coli [17] = test: Antibacterial activity against Escherichia coli BW-25116 TolC-deficient mutant after 18 hrs by twofold serial dilution method relative to berberine; type: functional, BW25116; in short: as §2
Enterococcus faecalis [18] = test: Antibacterial activity against Enterococcus faecalis V583 after 18 hrs by twofold serial dilution method; type: functional; conditions: V583, 18 h; in short: as §4
Enterococcus faecalis [19] = test: Antibacterial activity against Enterococcus faecalis MMH594 after 18 hrs by twofold serial dilution method; type: functional; conditions: MMH594, 18 h; in short: as §4
Enterococcus faecalis [20] = test: Antibacterial activity against Enterococcus faecalis OG1RF after 18 hrs by twofold serial dilution method; type: functional; in short: as §4
[21] = biological target: T1, Quinolone resistance protein NorA (Staphylococcus aureus) (UniProt P0A0J7); test: Inhibition of NorA efflux pump in Staphylococcus aureus K1758 NorA efflux pump-deficient mutant assessed as increase in berberine accumulation at 3 uM
T1 sequence (whole entry): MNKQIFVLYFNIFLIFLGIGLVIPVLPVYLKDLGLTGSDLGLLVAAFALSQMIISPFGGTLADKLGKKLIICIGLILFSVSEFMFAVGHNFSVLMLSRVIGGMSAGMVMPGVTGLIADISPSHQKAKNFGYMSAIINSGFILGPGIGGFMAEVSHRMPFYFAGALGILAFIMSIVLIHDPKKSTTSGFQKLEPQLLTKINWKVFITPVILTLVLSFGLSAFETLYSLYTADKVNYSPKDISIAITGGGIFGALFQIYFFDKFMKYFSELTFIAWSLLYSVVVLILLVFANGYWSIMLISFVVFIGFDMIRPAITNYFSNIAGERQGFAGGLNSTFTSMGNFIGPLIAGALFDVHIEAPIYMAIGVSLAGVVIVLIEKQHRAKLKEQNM
In short: (§5)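 Cells are grown at 37 °C to OD600 1.5 and washed twice in PBS. They are energised in PBS with 10 mM dextrose (OD ~0.8) for 1 h at 37 °C with aeration, washed, then diluted to OD ~0.3 in PBS. Compounds are added at 3 μM final. Accumulation is followed by fluorescence at ex/em 355/517 nm, with cell-free background subtracted.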

[22] = biological target: T1, Quinolone resistance protein NorA (Staphylococcus aureus); test: Inhibition of NorA efflux pump in Staphylococcus aureus K2378 overexpressing NorA efflux pump assessed as inhibition of EtBr efflux at 3 uM
In short: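 K2378 cells are grown at 37 °C to OD ~0.9, washed in PBS and loaded with 3 μM ethidium bromide plus 30 μg/mL reserpine for 20 min at 37 °C. After ice-cold washes, they are added at OD 0.3 to ice-cold PBS with 10 mM dextrose containing inhibitor at 3 μM final. The no-efflux control is PBS without dextrose plus reserpine. Efflux is read at ex/em 530/600 nm.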

[23] = biological target: T1, Quinolone resistance protein NorA (Staphylococcus aureus); test: Inhibition of NorA efflux pump in Staphylococcus aureus K2378 overexpressing NorA efflux pump assessed as potentiation of EtBr uptake at 3 uM
In short: (§6)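 Cells are prepared as for the accumulation assay: grown to OD600 1.5, washed in PBS, energised 1 h at 37 °C in PBS with 10 mM dextrose, then diluted to OD ~0.3 in PBS. The inhibitor (3 μM final) is added before ethidium bromide. Uptake is read by fluorescence at ex/em 530/600 nm, with cell-free background subtracted.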

[24] = biological target: T1, Quinolone resistance protein NorA (Staphylococcus aureus); test: Inhibition of NorA efflux pump in Staphylococcus aureus K2378 overexpressing NorA efflux pump overexpressing NorA efflux pump assessed as increase in berberine accumulation at 3 uM; in short: as §5
[25] = biological target: T1, Quinolone resistance protein NorA (Staphylococcus aureus); test: Inhibition of NorA efflux pump in Staphylococcus aureus K1758 NorA efflux pump-deficient mutant assessed as potentiation of EtBr uptake at 3 uM; in short: as §6
[26] = biological target: T1, Quinolone resistance protein NorA (Staphylococcus aureus); test: Inhibition of NorA efflux pump in wild type Staphylococcus aureus 8325-4 assessed as potentiation of EtBr uptake at 3 uM; in short: as §6
[27] = biological target: T1, Quinolone resistance protein NorA (Staphylococcus aureus); test: Inhibition of NorA efflux pump in wild type Staphylococcus aureus 8325-4 assessed as increase in berberine accumulation at 3 uM; in short: as §5

Structure (SMILES)	fold change (FC) (Staphylococcus aureus [2])	MIC (Staphylococcus aureus [4]) [µM]	MIC (Escherichia coli [5]) [µM]	fold change (FC) (Escherichia coli [7])	MIC (Escherichia coli [8]) [µM]	MIC (Staphylococcus aureus [9]) [µM]	MIC (Escherichia coli [12]) [µM]	fold change (FC) (Staphylococcus aureus [13])	MIC (Staphylococcus aureus [14]) [µM]	MIC (Escherichia coli [15]) [µM]	fold change (FC) (Staphylococcus aureus [16])	fold change (FC) (Escherichia coli [17])	MIC (Enterococcus faecalis [18]) [µM]	MIC (Enterococcus faecalis [19]) [µM]	MIC (Enterococcus faecalis [20]) [µM]	other results
COc1ccc2c(OCc3ccc4ccccc4c3)c3[n+](cc2c1OC)CCc1cc2c(cc1-3)OCO2.[Br-]	30	21.9	> 175	15	> 175	5.5	10.9	>30	10.9	21.9	7	30				Activity (Nucleic Acid [1]): 15%; Activity (Nucleic Acid [3]): 20%; Activity (Nucleic Acid [6]): 67%; Activity (Nucleic Acid [10]): 30%; Activity (Nucleic Acid [11]): 100%
COc1ccc2c(OCc3ccc(C#N)cc3)c3[n+](cc2c1OC)CCc1cc2c(cc1-3)OCO2.[Br-]	2	> 183	> 183	7	> 183	91.4	91.4	4	183	45.7	<2	4				
COc1ccc2cc3[n+](cc2c1OC)CCc1cc2c(cc1-3)OCO2 [BERBERINE CHLORIDE]		> 650	> 2600		> 2600	40	325		325	325			> 650	> 650	650	
COc1ccc2c(OCc3ccccc3)c3[n+](cc2c1OC)CCc1cc2c(cc1-3)OCO2.[Br-]	14	95.8	> 192	14	> 192	12	12	7	24	24	3	27				
COc1ccc2c(Cc3ccccc3-c3cc4cc([N+](=O)[O-])ccc4[nH]3)c3[n+](cc2c1OC)CCc1cc2c(cc1-3)OCO2		3.1	> 150		> 150	3.1	> 150		3.1	> 150			6.3	6.3	6.3	Activity [21]: Active; Activity [22]: Active; Activity [23]: Active; Activity [24]: Active; Activity [25]: Active; Activity [26]: Active; Activity [27]: Active
COc1ccc2c(OCc3ccccn3)c3[n+](cc2c1OC)CCc1cc2c(cc1-3)OCO2.[Br-]	<2	> 191	> 191	2	> 191	191	191	>3	> 191	191	<5	2				
